# Source: ChEMBL document CHEMBL4152390, “Discovery of the First-in-Class Dual Histone Deacetylase-Proteasome Inhibitor” (J Med Chem, 2018)
# The source made the active and inactive calls. The calls are words filed in the database; no cut-off is given here.
# Columns and labels:
# Histone deacetylase 2 = Histone deacetylase 2 (Homo sapiens, UniProt Q92769); assay: Inhibition of C-terminal GST-tagged recombinant human HDAC2 expressed in baculovirus infected insect cells using RHKK(Ac)AMC as substrate by fluorescence-based assay
# Sequence of Histone deacetylase 2 (Q92769 whole entry): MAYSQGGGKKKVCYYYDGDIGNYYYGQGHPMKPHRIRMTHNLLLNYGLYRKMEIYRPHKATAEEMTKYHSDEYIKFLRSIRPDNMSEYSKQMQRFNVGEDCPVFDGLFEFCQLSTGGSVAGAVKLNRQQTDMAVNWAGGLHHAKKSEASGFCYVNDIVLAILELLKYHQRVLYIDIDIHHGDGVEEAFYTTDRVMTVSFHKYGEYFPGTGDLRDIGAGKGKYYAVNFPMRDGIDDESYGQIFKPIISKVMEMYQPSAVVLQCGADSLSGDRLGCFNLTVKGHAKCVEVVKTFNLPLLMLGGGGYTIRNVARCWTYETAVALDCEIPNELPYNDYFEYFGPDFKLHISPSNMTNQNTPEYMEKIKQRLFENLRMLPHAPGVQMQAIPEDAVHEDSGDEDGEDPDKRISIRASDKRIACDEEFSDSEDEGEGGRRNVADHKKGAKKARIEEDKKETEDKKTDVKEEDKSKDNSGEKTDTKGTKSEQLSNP
# [1] = Cytotoxicity against human BCP-ALL cells derived from patient 1 after 72 hrs by CellTiter-Glo luminescent cell viability assay; format: functional, cell-based
# [2] = target: Proteasome Macropain subunit (Homo sapiens) (UniProt P49721); assay: Inhibition of trypsin-like activity of 20S proteasome in human imatinib-resistant SUP-B15 cells at 4 nM to 25 uM using Z-LRR-aminoluciferin as substrate after 2 hrs by proteasome-Glo assay; format: cell-based
# Sequence of Proteasome Macropain subunit (Homo sapiens) (P49721 whole entry): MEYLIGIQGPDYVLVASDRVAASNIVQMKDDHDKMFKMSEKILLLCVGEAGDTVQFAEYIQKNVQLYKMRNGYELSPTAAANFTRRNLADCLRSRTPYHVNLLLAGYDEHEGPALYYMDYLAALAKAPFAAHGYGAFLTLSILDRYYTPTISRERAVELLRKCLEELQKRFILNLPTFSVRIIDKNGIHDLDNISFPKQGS
# [3] = target: Proteasome Macropain subunit (Homo sapiens) (UniProt P49721); assay: Inhibition of trypsin-like activity of 20S proteasome in human SEM cells at 4 nM to 25 uM using Z-LRR-aminoluciferin as substrate after 2 hrs by proteasome-Glo assay; format: cell-based
# [4] = target: T1, Protein deacetylase HDAC6 (Homo sapiens) (UniProt Q9UBN7); assay: Inhibition of HDAC6 in imatinib-resistant human SUP-B15 cells assessed as increase in acetyl-histone H3 expression at 0.1 to 10 uM after 24 hrs by immunoblot assay; format: cell-based
# T1 sequence (whole entry): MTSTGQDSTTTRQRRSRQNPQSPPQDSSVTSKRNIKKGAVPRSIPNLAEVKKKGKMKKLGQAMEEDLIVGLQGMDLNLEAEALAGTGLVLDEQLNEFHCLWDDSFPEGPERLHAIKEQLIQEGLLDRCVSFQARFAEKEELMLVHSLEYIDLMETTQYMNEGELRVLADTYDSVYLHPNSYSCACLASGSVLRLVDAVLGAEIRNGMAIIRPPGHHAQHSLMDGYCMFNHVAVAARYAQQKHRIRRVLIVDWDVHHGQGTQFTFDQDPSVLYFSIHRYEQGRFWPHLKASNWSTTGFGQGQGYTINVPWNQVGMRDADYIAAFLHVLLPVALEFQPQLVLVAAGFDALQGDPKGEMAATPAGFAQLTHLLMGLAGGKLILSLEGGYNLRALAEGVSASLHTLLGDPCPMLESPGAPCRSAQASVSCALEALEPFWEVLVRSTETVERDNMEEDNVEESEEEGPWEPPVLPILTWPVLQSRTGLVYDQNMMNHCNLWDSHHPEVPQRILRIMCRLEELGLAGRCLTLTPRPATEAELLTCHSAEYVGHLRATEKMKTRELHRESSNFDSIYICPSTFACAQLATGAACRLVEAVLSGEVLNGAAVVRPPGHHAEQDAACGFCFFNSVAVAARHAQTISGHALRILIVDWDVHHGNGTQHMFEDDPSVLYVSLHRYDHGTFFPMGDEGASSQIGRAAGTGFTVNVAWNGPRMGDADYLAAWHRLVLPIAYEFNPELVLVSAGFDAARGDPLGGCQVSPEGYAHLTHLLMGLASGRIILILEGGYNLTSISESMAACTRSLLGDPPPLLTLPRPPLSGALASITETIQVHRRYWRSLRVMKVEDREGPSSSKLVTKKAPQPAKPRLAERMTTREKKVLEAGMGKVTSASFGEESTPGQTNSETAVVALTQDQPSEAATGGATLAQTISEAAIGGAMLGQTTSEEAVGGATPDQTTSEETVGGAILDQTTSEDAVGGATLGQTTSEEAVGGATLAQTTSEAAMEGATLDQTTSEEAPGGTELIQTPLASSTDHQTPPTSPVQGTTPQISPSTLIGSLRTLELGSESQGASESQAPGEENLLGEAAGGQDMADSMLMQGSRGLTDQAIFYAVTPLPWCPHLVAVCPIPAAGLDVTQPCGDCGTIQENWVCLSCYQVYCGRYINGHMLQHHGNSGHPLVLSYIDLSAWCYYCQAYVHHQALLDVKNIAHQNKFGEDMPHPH
# How it was run: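 Cells exposed for 24 h at indicated concentrations; lysates immunoblotted for acetyl-α-tubulin, acetyl-histone H3, PARP, with GAPDH as loading control.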
# SEM cells [5] = assay: Inhibition of HDAC6/chymotrypsin-like activity of 20S proteasome in human SEM cells assessed as increase in ATF6 protein expression at 0.1 to 10 uM after 18 hrs by Western blot assay; format: cell-based
# How it was run: (§1)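 Cells treated 18 h at indicated concentrations; lysates analysed by western blot for heat shock (Grp94, HSP70, HSP40, HSP27), UPR (BIP, ATF4, ATF6, pJNK) and autophagy (LC3B, p62) proteins.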
# SEM cells [6] = assay: Inhibition of HDAC6/chymotrypsin-like activity of 20S proteasome in human SEM cells assessed as decrease in aggresome accumulation at IC50 to 2 times IC50 after 18 hrs by FACS analysis; format: cell-based
# How it was run: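 Cells treated 18 h, then stained with a proteostat aggresome dye plus DNA stain. Imaged by fluorescence microscopy (63X objective) or analysed by FACS, with aggresome propensity factor from relative mean fluorescence intensity.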
# PBMC = assay: cells; format: ADME, cell-based; conditions: Homo sapiens, 72 h
# SEM cells [7] = assay: Inhibition of HDAC6/chymotrypsin-like activity of 20S proteasome in human SEM cells assessed as increase in LC3B protein expression at 0.1 to 10 uM after 18 hrs by Western blot assay; format: cell-based; how it was run: as §1
smiles,measurement,setting,value
C[C@H](NC(=O)[C@H](CC(=O)NCC(C)(C)C)NC(=O)c1ccc(C(=O)NO)cc1)C(=O)NCc1ccccc1,IC50,Histone deacetylase 2,18 µM
same,IC50,[1],2.06 µM
same,inhibition,[2],inactive
same,inhibition,[3],inactive
same,inhibition,[4],Active
same,inhibition,SEM cells [5],Active
same,inhibition,SEM cells [6],Active
same,IC50,PBMC,> 25 µM
same,inhibition,SEM cells [7],Active
